We go through 21 molecules from ChEMBL document CHEMBL1138900, “2,5-diketopiperazines as potent, selective, and orally bioavailable oxytocin antagonists. 3. Synthesis, pharmacokinetics, and in vivo potency” (J Med Chem, 2006).

What is called AUC is the area under the concentration-time curve, a measure of exposure. The term Ki denotes a measure of affinity in units of concentration, obtained from inhibition or displacement. By clearance is commonly meant a measure of how efficiently the substance is removed, as volume per time. One may read the bioavailability as dose-corrected exposure relative to a reference, in per cent. In general, solubility refers to how much of the substance goes into solution per volume.

Structures are written as SMILES. Converted amounts (≈) assume the structure as drawn.

A short description of data set [1]: Lipophilicity, log D by CHI method. The format is physicochemical. To be noted: read-out: Log D. The gist of the method: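 Lipophilicity determined by an HPLC-based method.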
A short description of data set [2]: AUC in rat. In kind it is ADME, organism-based. Details: concentration or dose not given beside the values. The following applies: plasma. The gist of the method:
(§1)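 Rat pharmacokinetics, n = 4; dosed at 5 mg/kg in 5% DMSO/95% PEG400. AUC in ng·h mL⁻¹, clearance in mL min⁻¹ kg⁻¹, half-life in h.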

Data set [3] concerns the target T1, Oxytocin receptor (Homo sapiens, UniProt P30559).
T1 sequence (P30559 whole entry): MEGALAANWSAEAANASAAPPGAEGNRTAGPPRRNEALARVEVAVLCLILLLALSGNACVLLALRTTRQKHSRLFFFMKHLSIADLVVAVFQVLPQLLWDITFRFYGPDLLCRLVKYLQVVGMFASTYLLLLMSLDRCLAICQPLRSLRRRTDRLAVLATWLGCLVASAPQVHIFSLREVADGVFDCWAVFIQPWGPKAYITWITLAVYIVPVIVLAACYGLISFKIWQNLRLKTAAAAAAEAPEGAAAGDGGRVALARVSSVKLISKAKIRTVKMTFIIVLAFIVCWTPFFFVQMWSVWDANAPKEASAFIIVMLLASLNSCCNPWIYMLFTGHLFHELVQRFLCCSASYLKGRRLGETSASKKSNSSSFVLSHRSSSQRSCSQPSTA
Kind of data set: Displacement of [3H]oxytocin from human OTR. In general terms: Loss of bound radioactivity is the signal in a displacement assay; it reports binding, not function.

The nature of data set [4]: Clearance in rat. In kind it is ADME, organism-based. To be noted: in vivo. The gist of the method: as §1
The nature of data set [5]: Oral bioavailability in rat. The format is ADME, organism-based. The following applies: in vivo.
Data set [6] can be described thus: Oral bioavailability in dog. The following applies: in vivo. The format is ADME, organism-based, Canis lupus familiaris.
A short description of data set [7]: Clearance in dog. In kind it is ADME, organism-based, Canis lupus familiaris. To be noted: in vivo. The gist of the method:
(§2)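 Dog pharmacokinetics, n = 3; dosed at 0.6 mg/kg in 5% DMSO/95% PEG400. AUC reported as ng·h mL⁻¹ and clearance as mL min⁻¹ kg⁻¹.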

Data set [8] is described as follows: Solubility of the compound. The format is physicochemical. In outline:
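Aqueous solubility (mg mL⁻¹) measured by precipitation followed by HPLC.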

The nature of data set [9]: AUC in dog. The format is ADME, organism-based, Canis lupus familiaris. On the set-up: concentration or dose not given beside the values. The following applies: plasma. In outline:
as §2

Take `CC(C)C[C@@H]1C(=O)N[C@H](C2Cc3ccccc3C2)C(=O)N1[C@@H](C(=O)N1CCN(C)CC1)c1ccc(F)cc1`: in data set [1], the chromatographic logD was 2.7.

Turning to `Cc1ccc([C@H](C(=O)NC(C)C)N2C(=O)[C@@H](C3Cc4ccccc4C3)NC(=O)[C@H]2CC(C)C)o1`, in data set [1], the chromatographic logD worked out at 3.3.

In the case of `CC(C)C[C@@H]1C(=O)N[C@H](C2Cc3ccccc3C2)C(=O)N1[C@@H](CO)c1ccc(F)cc1F`, the AUC in data set [2] is 567 ng·h/mL. Further, the Ki in data set [3] was 12.6 nM.

In the case of `CC(C)C[C@@H]1C(=O)N[C@H](C2Cc3ccccc3C2)C(=O)N1[C@@H](C(=O)NCC(F)(F)F)c1ccc(F)cc1`, the chromatographic logD in [1] was determined as 3.3.

With `CC(C)C[C@@H]1C(=O)N[C@H](C2Cc3ccccc3C2)C(=O)N1[C@@H](C(=O)NC(C)(C)C)c1ccc2c(c1)OCO2`, in data set [1], the chromatographic logD was 3.3. In addition, the clearance in data set [4] worked out at 34 mL/min/kg; in [7], 23 mL/min/kg. Also, the bioavailability in data set [5] came out at 48%; in data set [6], 14%. For the same molecule, the affinity in data set [3], expressed as Ki, was 3.98 nM.

Turning to `CC(C)C[C@@H]1C(=O)N[C@H](C2Cc3ccccc3C2)C(=O)N1[C@@H](C(=O)N1CC(O)C1)c1ccc(F)cc1F`, the chromatographic logD in data set [1] was 2.8. In addition, the clearance in data set [4] came to 19 mL/min/kg. Also, the solubility in [8] was found to be 187 µg/mL (≈ 366 µM). Further, the bioavailability in data set [5] was found to be 12%. Also, in data set [2], the AUC was found to be 540 ng·h/mL. Affinity in data set [3] was put at a Ki of 0.631 nM.

Take `CC(C)C[C@@H]1C(=O)N[C@H](C2Cc3ccccc3C2)C(=O)N1[C@@H](C(N)=O)c1ccc(F)cc1F`: the chromatographic logD in data set [1] stood at 2.5. In [4], this molecule showed a clearance of 33 mL/min/kg. Besides, the solubility in [8] turned out to be 1 µg/mL (≈ 2.2 µM). Besides, in [5], the bioavailability turned out to be 22%. Also, the AUC in data set [2] was 560 ng·h/mL. This molecule also gave a Ki in data set [3] of 0.501 nM.

As to `CC(C)C[C@@H]1C(=O)N[C@H](C2Cc3ccccc3C2)C(=O)N1[C@@H](C(=O)N1CCOCC1)c1ccc(F)cc1F`, in [1], the chromatographic logD was 3.2. Also, the figures for the clearance in data set [4] and in [7] were 16 mL/min/kg and 8 mL/min/kg, respectively. Besides, the bioavailability in [5] worked out at 41%; in data set [6], 7%. For the same molecule, the AUC amounted to 100 ng·h/mL in [9] and 2150 ng·h/mL in data set [2]. The Ki in data set [3] was 1.26 nM.

Turning to `COc1ccc([C@H](C(=O)NC(C)(C)C)N2C(=O)[C@@H](C3Cc4ccccc4C3)NC(=O)[C@H]2CC(C)C)cc1F`, the chromatographic logD in data set [1] was found to be 3.4.

As for `CNC(=O)[C@@H](c1ccc(F)cc1F)N1C(=O)[C@@H](C2Cc3ccccc3C2)NC(=O)[C@H]1CC(C)C`, in data set [1], the chromatographic logD came out at 2.9. Further, the clearance in data set [4] stood at 32 mL/min/kg; in data set [7], 13 mL/min/kg. In data set [8], this molecule gave a solubility of 89 µg/mL (≈ 190 µM). Moreover, the bioavailability came out at 98% in [5] and 11% in data set [6]. For the same molecule, the AUC in data set [9] was found to be 82 ng·h/mL; in data set [2], 3690 ng·h/mL. In [3], the Ki was 0.398 nM.

For `CC[C@@H](C)[C@@H]1C(=O)N[C@H](C2Cc3ccccc3C2)C(=O)N1[C@@H](C(=O)NC(C)C)c1ccc(N2CCOCC2)cc1`, the chromatographic logD in [1] was found to be 3. Further, the clearance in data set [4] worked out at 24 mL/min/kg; in [7] it was 6 mL/min/kg. Also, the results for the bioavailability in data set [5] and in [6] were 31% and 61%, respectively. Also, the Ki in [3] was 1.58 nM.

As to `CCNS(=O)(=O)c1ccc(-c2ccc([C@H](C(=O)NC(C)(C)C)N3C(=O)[C@@H](C4Cc5ccccc5C4)NC(=O)[C@H]3CC(C)C)cc2)cc1`, the chromatographic logD in data set [1] is 3.4.

Consider `CC(C)C[C@@H]1C(=O)N[C@H](C2Cc3ccccc3C2)C(=O)N1[C@@H](C(=O)N(C)Cc1ccccn1)c1ccc(F)cc1`, for which the chromatographic logD in [1] is 3.2.

On to `CC(C)C[C@@H]1C(=O)N[C@H](C2Cc3ccccc3C2)C(=O)N1[C@@H](C(=O)NC(C)(C)C)c1ccc2c(c1)CCO2`, for which the chromatographic logD in data set [1] stood at 3.4. Further, the clearance turned out to be 39 mL/min/kg in data set [4] and 14 mL/min/kg in data set [7]. Moreover, the bioavailability in data set [5] is 27%; in data set [6], 9%. Besides, affinity in data set [3] was put at a Ki of 3.98 nM.

As for `CC(C)C[C@@H]1C(=O)N[C@H](C2Cc3ccccc3C2)C(=O)N1[C@@H](C(=O)NC(C)(C)C)c1ccc(N2CCC(O)CC2)cc1`, the chromatographic logD in data set [1] is 2.4. Further, the clearance stood at 26 mL/min/kg in [4] and 21 mL/min/kg in [7]. The results for the bioavailability in data set [5] and in data set [6] were 24% and 10%, respectively. This molecule also had a Ki in [3] of 3.98 nM.

Consider `CC(C)C[C@@H]1C(=O)N[C@H](C2Cc3ccccc3C2)C(=O)N1[C@@H](C(=O)NCCO)c1ccc(F)cc1`, for which the chromatographic logD in data set [1] was found to be 2.3.

Take `CC(C)C[C@@H]1C(=O)N[C@H](C2Cc3ccccc3C2)C(=O)N1[C@@H](C(=O)NC(C)C)c1ccc(N(C)C)cc1`: the clearance in [4] came out at 48 mL/min/kg; in data set [7], 15 mL/min/kg. For the same molecule, the bioavailability came out at 2% in data set [5] and 50% in data set [6].

On to `CC(C)C[C@@H]1C(=O)N[C@H](C2Cc3ccccc3C2)C(=O)N1[C@@H](C(=O)NCCN1CCCCC1)c1ccc(F)cc1`, for which, in [1], the chromatographic logD stood at 2.

For `CC(C)C[C@@H]1C(=O)N[C@H](C2Cc3ccccc3C2)C(=O)N1[C@@H](C(=O)O)c1ccc(F)cc1F`, the chromatographic logD in data set [1] came to 1.7. Also, the clearance in [4] came to 53 mL/min/kg; in data set [7], 21 mL/min/kg. In data set [8], this molecule gave a solubility of 216 µg/mL (≈ 473 µM). Moreover, the figures for the bioavailability in data set [5] and in data set [6] were 30% and 5%, respectively. The values for the AUC in data set [9] and in data set [2] were 23 ng·h/mL and 805 ng·h/mL, respectively. In data set [3], the affinity, expressed as Ki, was 0.631 nM.

As to `CC(C)C[C@@H]1C(=O)N[C@H](C2Cc3ccccc3C2)C(=O)N1[C@@H](C(=O)N(C)CCO)c1ccc(F)cc1F`, in [1], the chromatographic logD worked out at 2.8. Further, the clearance in data set [4] stood at 19 mL/min/kg; in [7], 6 mL/min/kg. In addition, in [8], the solubility was found to be 159 µg/mL (≈ 310 µM). Moreover, the bioavailability came to 55% in data set [5] and 14% in [6]. Besides, the AUC was 200 ng·h/mL in [9] and 2350 ng·h/mL in data set [2]. This molecule had a Ki in data set [3] of 0.126 nM.

On to `CC(C)C[C@@H]1C(=O)N[C@H](C2Cc3ccccc3C2)C(=O)N1[C@@H](C(=O)N1CCC1)c1ccc(F)cc1F`, for which the chromatographic logD in data set [1] worked out at 3.3. In addition, the clearance turned out to be 22 mL/min/kg in [4] and 4 mL/min/kg in data set [7]. For the same molecule, the solubility in data set [8] stood at 1 µg/mL (≈ 2.02 µM). Besides, the bioavailability in [5] is 17%; in [6], 37%. Further, the AUC was found to be 710 ng·h/mL in data set [9] and 660 ng·h/mL in data set [2]. The same molecule showed a Ki in data set [3] of 0.631 nM.
